Assays:
[1] = tested on: PC-3; assay: Cytotoxicity against human PC3 cells after 48 hrs by MTT assay; format: functional, cell-based; conditions: PC-3, 48 h
Procedure, shortened: (§1)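 ATCC lines grown in DMEM or RPMI with 10% FBS and antibiotic-antimycotic, 37 °C, 5% CO2. Seeded at 3×10^4 cells/well, 24 h before dosing with vehicle (DMSO) controls. […] Cisplatin as reference.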

[2] = tested on: SK-OV-3; assay: Cytotoxicity against human SKOV3 cells after 48 hrs by MTT assay; format: functional, cell-based; conditions: SK-OV-3, 48 h; procedure, shortened: as §1
[3] = tested on: HeLa; assay: Cytotoxicity against human HeLa cells after 48 hrs by MTT assay; format: functional, cell-based; procedure, shortened: as §1
[4] = tested on: HEK-293T; assay: Cytotoxicity against human HEK293T cells after 48 hrs by MTT assay; format: cell-based; procedure, shortened: as §1
[5] = tested on: HT-1080; assay: Cytotoxicity against human HT1080 cells after 48 hrs by MTT assay; format: functional, cell-based; conditions: HT-1080, 48 h; procedure, shortened: as §1

| SMILES | IC50 [1] [µM] | IC50 [2] [µM] | IC50 [3] [µM] | IC50 [4] [µM] | IC50 [5] [µM] |
| --- | --- | --- | --- | --- | --- |
| COc1cc2c3c(c4cc(OC)c(OC)cc4c2cc1OC)C(c1cc(OC)c(O)c(OC)c1)C1=C(CC(C)(C)CC1=O)N3 (stereo not given) | 6.84 | 6.5 | 9.42 | > 50 | 7.64 |
| COc1cc2c3c(c4cc(OC)c(OC)cc4c2cc1OC)C(c1ccc(C(C)C)cc1)C1=C(CCCC1=O)N3 (stereo not given) | 5.67 | 4.81 | 13.6 | 41.5 | 11.7 |
| COc1cc2c3c(c4cc(OC)c(OC)cc4c2cc1OC)C(c1ccc(Br)cc1)C1=C(CC(C)(C)CC1=O)N3 (stereo not given) | 12.4 | 15.5 | 31.6 | 36.3 | 11.6 |
| COc1cc2c3c(c4cc(OC)c(OC)cc4c2cc1OC)C(c1cccs1)C1=C(CC(C)(C)CC1=O)N3 (stereo not given) | 7.1 | 1.6 | 2.28 | 18.9 | 5.87 |
| COc1cc2c3c(c4cc(OC)c(OC)cc4c2cc1OC)C(c1ccc(C)cc1)C1=C(CCCC1=O)N3 (stereo not given) | 7.17 | 1.62 | 4.79 | 38.9 | 5.63 |
| COc1cc2c3c(c4cc(OC)c(OC)cc4c2cc1OC)C(c1sccc1C)C1=C(CC(C)(C)CC1=O)N3 (stereo not given) | 21.6 | 2.89 | 3.7 | 33.5 | 8.85 |
| COc1cc2c3c(c4cc(OC)c(OC)cc4c2cc1OC)C(c1ccc(C(F)(F)F)cc1)C1=C(CC(C)(C)CC1=O)N3 (stereo not given) | 31.4 | 18.6 | > 50 | 35.7 | 15.6 |
| COc1cc2c3c(c4cc(OC)c(OC)cc4c2cc1OC)C(c1cc(OC)c(OC)c(OC)c1)C1=C(CC(C)(C)CC1=O)N3 (stereo not given) | 8.9 | 10.8 | 12.1 | 29.2 | 16.3 |
| COc1cc2c3c(c4cc(OC)c(OC)cc4c2cc1OC)C(c1cccs1)C1=C(CCCC1=O)N3 (stereo not given) | 5.89 | 2.35 | 2.46 | 15.5 | 3.78 |
